Laboratory results as given in ChEMBL document CHEMBL5331127, “Discovery of ARD-2051 as a Potent and Orally Efficacious Proteolysis Targeting Chimera (PROTAC) Degrader of Androgen Receptor for the Treatment of Advanced Prostate Cancer” (J Med Chem, 2023).
The source made the active and inactive calls. No cut-off for these calls is given here.

What was measured:
LNCaP [1] = test: Induction of androgen receptor degradation in human LNCaP cells at 100 nM pretreated with MG132 for 2 hrs followed by compound addition and 3 hrs by Western blot analysis; format: functional, cell-based; conditions: time 5.0 hrs
In short: (§1)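 LNCaP or VCaP cells pretreated 2 h with DMSO, ARi-12 (10 μM), thalidomide (10 μM), MG-132 (3 μM) or MLN4924 (0.5 μM), then given degrader at 100 nM for 3 h. AR measured by Western blot with GAPDH as loading control.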

[2] = Oral bioavailability in ICR mouse at 5 mg/kg measured up to 24 hrs by LC-MS/MS analysis; format: ADME, organism-based; conditions: in vivo
In short: (§2)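 Male ICR mice. IV 2 mg/kg and PO 5 mg/kg, both in 10% PEG400 + 90% PBS adjusted to pH 8.0. Plasma sampled to 24 h; F from IV and PO exposure.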

[3] = Metabolic stability in monkey hepatocytes assessed as half life at 1 uM measured upto 120 mins in presence of NADPH by LC-MS/MS analysis; format: ADME, cell-based, Macaca mulatta, Hepatocyte; conditions: rhesus monkey, 2 h
[4] = molecular target: Androgen receptor (Homo sapiens) (UniProt P10275); test: In vivo induction of androgen receptor degradation in human VCaP cells xenografted in CB17 SCID mouse assessed as reduction in AR protein level at 12.5 mg/kg, po measured after 24 hrs by Western blotting analysis; set-up: scale not given: the % may be the effect or the level left
[5] = Volume of distribution at steady state in ICR mouse at 2 mg/kg, iv measured upto 24 hrs by LC-MS/MS analysis; format: ADME, organism-based; conditions: in vivo; in short: as §2
VCaP [6] = test: Antitumor activity against human VCaP cells xenografted in CB17 SCID mouse assessed as tumor growth inhibition at 15 mg/kg, po administered for 21 days; format: functional; conditions: 504 h, time 21 day, read-out: TGI
[7] = Cmax in Beagle dog at 3 mg/kg, po measured up to 24 hrs by LC-MS/MS analysis; format: ADME, organism-based, Canis lupus familiaris; set-up: time < 24 hrs, dose 3 mg/kg, route po; conditions: in vivo
In short: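 Male Beagle dogs dosed orally at 3 mg/kg in 90% PEG400 + 10% Cremophor.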

VCaP [8] = test: Antitumor activity against human VCaP cells xenografted in CB17 SCID mouse assessed as tumor growth inhibition at 30 mg/kg, po administered for 21 days; format: functional; conditions: 504 h, time 21 day, read-out: TGI
VCaP [9] = test: Downregulation of KLK3 gene expression in human VCaP cells incubated for 24 hrs by qRT-PCR analysis; format: functional, cell-based; conditions: dose 0.03-30 nM
In short: (§3)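 LNCaP cells (RPMI 1640) or VCaP cells (DMEM Glutamax), both with 10% FBS, treated for 24 h. KLK3 mRNA measured by qRT-PCR and calculated by the comparative CT method against GAPDH and vehicle.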

[10] = Downregulation of KLK3 gene expression in human LNCaP cells at 10 nM incubated for 24 hrs by qRT-PCR analysis; format: functional; in short: as §3
VCaP [11] = test: Induction of androgen receptor degradation in human VCaP cells at 100 nM pretreated with MLN4924 for 2 hrs followed by compound addition and 3 hrs by Western blot analysis; format: functional, cell-based; conditions: time 5.0 hrs; in short: as §1
[12] = Metabolic stability in rat liver microsomes assessed as half life at 1 uM measured upto 45 mins in presence of NADPH by LC-MS/MS analysis; format: ADME, Microsome; conditions: 0.75 h
In short: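 Pooled liver microsomes from each species: 1 μM compound with 0.5 mg/mL microsomes and 1.7 mM NADPH in 0.1 M K-phosphate, pH 7.4, 5 mM MgCl2, 37 °C. Sampled at 0, 5, 10, 15, 30 and 45 min with cold ACN quench. No-NADPH incubation as negative control; ketanserin as positive control. LC-MS/MS; half-life from ln(remaining) versus time.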

Cytochrome P450 2C19 = Cytochrome P450 2C19 (Homo sapiens, UniProt P33261); test: Inhibition of CYP2C19 in human liver microsomes preincubated for 5 mins followed by NADPH addition and measured after 10 mins by LC/MS analysis; format: ADME, Microsome
Chain of Cytochrome P450 2C19 (P33261 whole entry): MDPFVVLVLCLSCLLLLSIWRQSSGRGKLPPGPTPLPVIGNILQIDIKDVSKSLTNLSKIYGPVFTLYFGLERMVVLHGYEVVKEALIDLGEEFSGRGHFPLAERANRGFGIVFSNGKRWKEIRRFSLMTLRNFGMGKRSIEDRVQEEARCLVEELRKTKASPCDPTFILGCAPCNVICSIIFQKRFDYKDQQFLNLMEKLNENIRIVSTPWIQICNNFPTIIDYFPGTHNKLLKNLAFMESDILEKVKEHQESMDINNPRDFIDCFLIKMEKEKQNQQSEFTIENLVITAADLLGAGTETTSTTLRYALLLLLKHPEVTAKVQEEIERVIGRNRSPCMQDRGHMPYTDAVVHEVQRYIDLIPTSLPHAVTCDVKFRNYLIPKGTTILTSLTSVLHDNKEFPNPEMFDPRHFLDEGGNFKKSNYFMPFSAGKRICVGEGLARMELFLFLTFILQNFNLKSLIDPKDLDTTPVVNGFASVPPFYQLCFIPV

[13] = Clearance in Sprague-Dawley rat at 1 mg/kg, iv measured upto 24 hrs by LC-MS/MS analysis; format: ADME, organism-based; conditions: in vivo
In short: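 Male Sprague Dawley rats received a single intravenous dose of 1 mg/kg, formulated in 10% PEG400 + 90% PBS adjusted to pH 8.0 with 0.5 N NaOH.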

LNCaP [14] = test: Induction of androgen receptor degradation in human LNCaP cells at 100 nM pretreated with ARi-12 for 2 hrs followed by compound addition and 3 hrs by Western blot analysis; format: functional, cell-based; conditions: time 5.0 hrs; in short: as §1
[15] = Metabolic stability in rat hepatocytes assessed as half life at 1 uM measured upto 120 mins in presence of NADPH by LC-MS/MS analysis; format: ADME, cell-based, Hepatocyte; conditions: 2 h
[16] = Volume of distribution at steady state in Beagle dog at 1 mg/kg, iv measured upto 24 hrs by LC-MS/MS analysis; format: ADME, organism-based, Canis lupus familiaris; conditions: in vivo
In short: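 Male Beagle dogs. IV 1 mg/kg in 10% PEG400 + 90% PBS (pH 8.0); PO 3 mg/kg in 90% PEG400 + 10% Cremophor. Plasma PK to 24 h; F from IV and PO exposure.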

[17] = Metabolic stability in monkey plasma assessed as half life at 1 uM measured upto 120 mins by LC-MS/MS analysis; format: ADME, cell-free, Macaca mulatta; conditions: rhesus monkey, 2 h
In short: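 Compound at 1 μM final in pre-warmed plasma of each species, 37 °C for up to 2 h. ACN/IS quench at 0, 5, 15, 30, 60 and 120 min; LC/MS. Procaine as reference (benfluorex for rat). t1/2 = 0.693/slope of ln(fraction remaining) versus time.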

[18] = Plasma protein binding in monkey at 1 uM after 5 hrs by equilibrium dialysis based LC-MS/MS analysis; format: ADME, cell-free, Macaca mulatta; conditions: rhesus monkey
In short: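 Equilibrium dialysis of pooled plasma of each species spiked at 1 μM against 0.1 M sodium phosphate, pH 7.4. 5 h at 37 °C with shaking at 60 rpm. Both sides matrix-matched, ACN/IS quench, LC/MS. % bound = 100 − (buffer/plasma peak-area ratio × 100); recovery also calculated. Warfarin as reference.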

[19] = AUC(0 to t) in Sprague-Dawley rat at 1 mg/kg, iv measured upto 24 hrs by LC-MS/MS analysis; format: ADME, organism-based; set-up: time < 24 hrs, dose 1 mg/kg, route iv; conditions: in vivo
In short: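 Male ICR mice (2 mg/kg), male SD rats (1 mg/kg) or male Beagle dogs (1 mg/kg) given a single intravenous dose in 10% PEG400 + 90% PBS adjusted to pH 8.0 with NaOH.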

Compound: C[C@H]1CC2(CCN(c3ccc(C(=O)N4CCN(C5CN(c6ccc7c(c6)C(=O)N(C6CCC(=O)NC6=O)C7=O)C5)CC4)cc3)CC2)CN1c1ccc(C#N)c(Cl)c1 (stereo not given in full)
- Activity (LNCaP [1]): inactive
- F [2]: 53%
- t1/2 [3]: > 2 h
- Activity [4]: > 95%
- Vdss [5]: 1.3 L/kg
- inhibition in vivo at 15 mg/kg (VCaP [6]): 61%
- Cmax [7]: 294 ng/mL
- inhibition in vivo at 30 mg/kg (VCaP [8]): 80%
- Activity (VCaP [9]): Dose-Dependent Effect
- Activity [10]: 79%
- Activity (VCaP [11]): inactive
- t1/2 [12]: > 1 h
- IC50 (Cytochrome P450 2C19): > 10 µM
- clearance [13]: 10.2 mL/min/kg
- Activity (LNCaP [14]): inactive
- t1/2 [15]: > 2 h
- Vdss [16]: 2.8 L/kg
- t1/2 [17]: > 2 h
- PPB [18]: 99.2%
- AUCt [19]: 1560 ng·h/mL
